Measured values from article PMC8963331 (Toxicological Sciences, 2022).
Read-outs that look alike come from different tables or passages of the source. Marks after values point to notes of the source that are not given here.

Tests used:
[1] = Rat 4-, 13-, 26-week repeat-dose general toxicity studies; type: in vivo; conditions: both, Sprague-Dawley (Crl:CD), rat, in vivo, oral
In short: (§1)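 Crl:CD Sprague Dawley rats, 7–8 weeks old at start, dosed daily by oral gavage (10 ml/kg) at 0 (vehicle), 30, 100 or 1000 mg/kg/day for 4, 13 or 26 weeks. n = 10/sex/group, plus 4-week dose-free recovery (n = 5/sex). Rats fasted overnight. Hematology, coagulation and clinical chemistry sampled at baseline, end of dosing and end of recovery. Sexes pooled; treated groups compared with vehicle; variance homogeneity by […] Levene test.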

[2] = tested on: Crl:CD Sprague Dawley (SD) rats; test: as above; type: in vivo
In short: as §1

[3] = Dog 4-, 13-, 39-week repeat-dose general toxicity studies; type: in vivo; conditions: both, beagle, dog, in vivo, oral
[4] = tested on: beagle dogs; test: as above; type: in vivo
[5] = Rat embryo–fetal development; type: in vivo; conditions: female, rat, in vivo, oral
In short: (§2)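 Time-mated female Crl:CD Sprague Dawley rats, 10–12 weeks old at dosing start, gavaged daily (10 ml/kg) with 0 (vehicle), 30, 100 or 1000 mg/kg/day test compound on GDs 6–17; n = 22/group plus a toxicokinetic group. Cesarean-section counts: corpora lutea, implantation sites, preimplantation loss, resorptions. Fetuses weighed and checked for external, visceral and skeletal (Alizarin Red S, after evisceration) abnormalities. Fetal weights compared by ANCOVA/Dunnett with litter size as covariate.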

[6] = tested on: Time-mated female rats; test: Rat embryo–fetal development; type: in vivo; conditions: for Corpora lutea (mean ± SD) / Implantation sites (mean ± SD) / Preimplantation loss (mean ± SD) / Total resorptions (mean ± SD) / Females with live fetuses / Pregnant females: rat EFD; for Females with live fetuses / Pregnant females: 22 total females
In short: as §2

[7] = Rabbit embryo–fetal development; type: in vivo; conditions: female, rabbit, in vivo, oral
In short: (§3)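 Time-mated female rabbits, 6–8 months old at dosing start, gavaged daily (10 ml/kg) with vehicle or 10, 30 or 60 mg/kg/day test compound over GDs 7–19; n = 22/group plus a toxicokinetic group. Cesarean-section endpoints: corpora lutea, implantation sites, preimplantation loss, resorptions. Fetuses weighed and examined externally, viscerally and, after evisceration and Alizarin Red S staining, skeletally. Fetal weights analysed by ANCOVA with Dunnett's test, litter size as covariate.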

[8] = tested on: Time-mated female rabbits; test: Rabbit embryo–fetal development; type: in vivo; conditions: for Corpora lutea (mean ± SD) / Implantation sites (mean ± SD) / Preimplantation loss (mean ± SD) / Total resorptions (mean ± SD) / Females with live fetuses / Pregnant females: rabbit EFD; for Females with live fetuses / Pregnant females: 22 total females
In short: as §3

[9] = Exposure comparisons stated jointly for several nonclinical species; type: in vivo, rat, dog, rabbit
[10] = tested on: mouse colitis model; conditions: ref Sandborn et al., 2020; cited from earlier work
[11] = tested on: humans; conditions: QD, ref Sandborn et al., 2020, cited from earlier work
[12] = rat, 4 weeks, 1000 mg/kg/day, reversible
[13] = rat, 13 weeks, 1000 mg/kg/day, reversible
[14] = rat, 26 weeks, 1000 mg/kg/day, reversible
[15] = dog, 39-week study, 100 mg/kg/day
[16] = dog, 39-week study, 100 mg/kg/day, reversible
[17] = dog, 39-week study, 30 and 100 mg/kg/day

## Cc1cc(Nc2cc3ncccc3c(N[C@@H]3C[C@H]4CC[C@@H](C3)N4CCC#N)n2)n[nH]1 [izencitinib, Izencitinib]
[1]
  NOAEL at 26 weeks: 1000 mg/kg/day
[2]; rat repeat-dose studies, up to highest tested doses
  organ weights and microscopic findings in male reproductive tissues: no microscopic findings
[2]; rat repeat-dose toxicity studies, any dose
  effects on lipid levels: no effects
[2]; rat, 100 mg/kg/day
  spleen weight, change: 0.87 ×
[2]; rat, 1000 mg/kg/day
  spleen weight, change: 0.78–0.86 ×
[2]; rat, 4 weeks
  no observed adverse effect level: 1000^c mg/kg/day
[2]; rat, 4 weeks, 100 mg/kg/day, reversible
  platelet counts, change: 1.1 ×
[2]; [12]
  lymphocyte counts, change: 0.64 ×
  platelet counts, change: 1.2 ×
  white blood cell counts, change: 0.66 ×
[2]; rat, 4 weeks, any dose
  changes in red blood cell parameters: No changes
[2]; rat, 13 weeks
  no observed adverse effect level: 1000^c mg/kg/day
[2]; rat, 13 weeks, 100 mg/kg/day, reversible
  lymphocyte counts, change: 0.78 ×
[2]; rat, 13 weeks, 1000 mg/kg/day, end of dosing
  hemoglobin levels, change: 0.97 ×
[2]; rat, 13 weeks, 1000 mg/kg/day, end of recovery period
  hemoglobin levels, change: 0.95 ×
[2]; [13]
  lymphocyte counts, change: 0.64 ×
  platelet counts, change: 1.2 ×
  red blood cell counts, change: 0.96 ×
  white blood cell counts, change: 0.74 ×
[2]; rat, 26 weeks, 1000 mg/kg/day
  platelet counts, change: 1.1 ×
  white blood cell counts, change: 0.68 ×
[2]; [14]
  incidence of minimally decreased lymphoid cellularity, females: 1 of 10
  incidence of minimally decreased lymphoid cellularity, males: 4 of 10
[2]; rat, 26 weeks, all dose levels
  hemoglobin levels, change: 0.95 ×
[2]; rat, all repeat-dose studies
  effects on food consumption, ophthalmic evaluations, clinical chemistry, urinalysis: no effects
[2]; rat, any dose, 3 studies
  changes in reticulocyte levels: No changes
  effects on neutrophils: No izencitinib-related effects
[2]; rat, any dose, all 3 studies
  changes in coagulation parameters: no changes
[2]; rat, up to 1000 mg/kg/day, all studies
  other changes in organ weights or microscopic effects, including GI tissues: No other changes
[2]; rat, up to highest tested dose 1000 mg/kg/day, 4-, 13-, 26-week studies
  tolerability: well-tolerated
[3]
  NOAEL at 39 weeks: 30 mg/kg/day
[4]; all dog studies
  effects on ophthalmology, electrocardiography, food consumption, urinalysis: No effects
[4]; dog 4-week study, 300 mg/kg/day, after 12–13 days
  tolerability: not tolerated
[4]; dog 4-week study, 300/100 mg/kg/day, days 18 and 19
  early euthanasia: 3 dogs
[4]; dog 39-week study, 100 mg/kg/day, at 25–26 weeks, skin observations
  early euthanasia: 2 dogs
[4]; dog repeat-dose studies, up to highest tested doses
  organ weights and microscopic findings in male reproductive tissues: no microscopic findings
[4]; dog repeat-dose toxicity studies, any dose
  effects on lipid levels: no effects
[4]; dog, 4- and 13-week studies
  dose with decreased hematopoietic and lymphoid cellularity (microscopic): ≥ 100 mg/kg/day
[4]; dog, 4- and 13-week studies, 100 mg/kg/day, reversible
  red blood cell parameters, change: 0.82–0.85 ×
[4]; dog, 4- and 13-week studies, any dose
  changes in reticulocyte levels: No changes
[4]; dog, 4 weeks
  no observed adverse effect level: 30^c mg/kg/day
[4]; dog, 4 weeks, end of dosing phase
  effects on white blood cell parameters: No significant effects
[4]; dog, 13- and 39-week studies, 100 mg/kg/day
  fibrinogen levels, change: 1.3–1.4 ×
[4]; dog, 13 weeks
  effects on white blood cell, lymphocyte, or neutrophil counts: No izencitinib-related effects
  no observed adverse effect level: 30^c mg/kg/day
[4]; dog, 13 weeks, 100 mg/kg/day, reversible
  platelets, change: 1.5 ×
[4]; dog, 39-week study
  dose with decreased hematopoietic and lymphoid cellularity (microscopic): ≥ 30 mg/kg/day
[4]; [15]
  red blood cell parameters, change: 0.76–0.79 ×
  tolerability: not tolerated
[4]; dog, 39-week study, 100 mg/kg/day, after recovery
  hemoglobin levels, change: 0.87 ×
[4]; dog, 39-week study, 100 mg/kg/day, recovery animals
  white blood cell counts, change: 1.3 ×
[4]; [16]
  helper T cells (immunophenotyping), change: 0.71 ×
  lymphocyte counts, change: 0.70 ×
  total T cells (immunophenotyping), change: 0.71 ×
  total lymphocytes (immunophenotyping), change: 0.70 ×
[4]; dog, 39-week study, 100 mg/kg/day, without reversibility in 4-week recovery
  B cells (immunophenotyping), change: 0.59 ×
[4]; [17]
  neutrophils, change: 1.3–1.5 ×
  platelets, change: 1.3–2.2 ×
[4]; dog, 39-week study, 30 and 100 mg/kg/day, after recovery
  hematocrit, change: 0.90–0.92 ×
[4]; dog, 39-week study, 30 and 100 mg/kg/day, reversible
  reticulocytes, change: 0.45–0.51 ×
[4]; dog, 39 weeks, 30 mg/kg/day
  red blood cell parameters, change: 0.90–0.91 ×
[4]; dog, 39 weeks, 30 mg/kg/day, end of dosing phase
  white blood cell counts, change: 1.2 ×
[4]; dog, any dose, 3 studies
  effects on prothrombin time or activated partial thromboplastin time: No effects
[4]; dog, up to 100 mg/kg/day, all 3 studies
  microscopic findings in GI tissues: no adverse microscopic findings
[5]
  NOAEL: 1000 mg/kg/day
[6]; 30 mg/kg/day oral GDs 6–17
  Corpora lutea (mean ± SD): 14 ± 2.0
  Implantation sites (mean ± SD): 14 ± 2.0
  Preimplantation loss (mean ± SD): 1.0 ± 0.9
  Total resorptions (mean ± SD): 0 ± 0.6
  Females with live fetuses: 22
  Pregnant females: 22
[6]; 100 mg/kg/day oral GDs 6–17
  Corpora lutea (mean ± SD): 14 ± 2.3
  Implantation sites (mean ± SD): 13 ± 1.8
  Preimplantation loss (mean ± SD): 1.0 ± 1.2
  Total resorptions (mean ± SD): 0 ± 0.7
  Females with live fetuses: 22
  Pregnant females: 22
[6]; 1000 mg/kg/day oral GDs 6–17
  Corpora lutea (mean ± SD): 14 ± 1.7
  Implantation sites (mean ± SD): 13 ± 1.9
  Preimplantation loss (mean ± SD): 1.0 ± 1.0
  Total resorptions (mean ± SD): 0 ± 1.1
  Females with live fetuses: 22
  Pregnant females: 22
[6]; rat, all doses
  effects on cesarean section parameters: no effects
  fetal external, visceral, or skeletal malformations: no observations
[7]
  NOAEL: 60 mg/kg/day
[8]; rabbit
  effects on fetal parameters: no effects
[8]; 10 mg/kg/day oral GDs 7–19
  Corpora lutea (mean ± SD): 10 ± 1.7
  Implantation sites (mean ± SD): 10 ± 1.6
  Preimplantation loss (mean ± SD): 1.0 ± 0.8
  Total resorptions (mean ± SD): 0 ± 0.4
  Females with live fetuses: 20
  Pregnant females: 22
[8]; 30 mg/kg/day oral GDs 7–19
  Corpora lutea (mean ± SD): 11 ± 2.0
  Implantation sites (mean ± SD): 10 ± 1.9
  Preimplantation loss (mean ± SD): 1.0 ± 0.9
  Total resorptions (mean ± SD): 0 ± 0.4
  Females with live fetuses: 21
  Pregnant females: 21
[8]; 60 mg/kg/day oral GDs 7–19
  Corpora lutea (mean ± SD): 11 ± 2.3
  Implantation sites (mean ± SD): 10 ± 2.8
  Preimplantation loss (mean ± SD): 1.0 ± 1.5
  Total resorptions (mean ± SD): 1 ± 1.6
  Females with live fetuses: 21
  Pregnant females: 22
[8]; rabbit, any dose
  effects on cesarean section parameters: no adverse effects
[8]; rabbit, up to 60 mg/kg/day
  tolerability: well tolerated
[9]; rat and dog general toxicity studies, each study, vs human 300 mg QD
  nonclinical:clinical systemic exposure (AUC) ratio at the NOAEL dose: 6- to 18 fold
[9]; rat and rabbit EFD studies
  fetal exposure: negligible
  maternal plasma Cave:JAK IC50 ratio: 2–6 ×
[9]; rat and rabbit EFD, highest dose tested
  Cave:uncorrected IC50 ratio: ≥ 2 ×
[10]
  JAK inhibitor-associated splenic natural killer (NK) cell reductions: spared
[11]; phase 1b, ulcerative colitis patients
  dose up to which well tolerated: 270 mg
[11]; phase 1 single ascending dose
  dose up to which well tolerated: 1000 mg
